≈ marks a conversion by molar mass, not a printed value. Each block holds one molecule with its values, some of them ahead of it. Calls of active or inactive are those of the source. The calls are words filed in the database; no cut-off is given here.
Key:
[1] = Volume of distribution in Wistar rat plasma at 1 mg/kg, iv; type: ADME, organism-based; set-up: dose 1 mg/kg, route intravenous; details: read-out: Vdss
[2] = Cmax in po dosed DIO C57BL/6 mouse after 5 hrs; type: ADME, organism-based; set-up: route oral; details: in vivo
Homo sapiens = species: Homo sapiens; assay: Binding affinity to calcium channel L type
[3] = Cmax in Wistar rat plasma at 3 mg/kg, po; type: ADME, organism-based; set-up: dose 3 mg/kg, route oral
Summary of the method: (§1)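 Wistar rat pharmacokinetic screen; single oral dose of 3 mg/kg in PEG400/methanesulfonic acid (80:20) vehicle; plasma exposure measured.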

Mus musculus [4] = assay: Increase in food intake in DIO C57BL/6 mouse at 30 mg/kg, after 5 hrs relative to control; type: functional
Mus musculus [5] = assay: Decrease in body weight in DIO C57BL/6 mouse at 30 mg/kg, po after 9 days; type: functional; set-up: scale not given: the % may be the effect or the level left
[6] = Bioavailability in Wistar rat plasma at 3 mg/kg, po; type: ADME, organism-based
[7] = Cmax in Wistar rat at 3 mg/kg, po; type: ADME, organism-based; set-up: dose 3 mg/kg, route oral; details: in vivo; summary of the method: as §1
[8] = molecular target: T1, Growth hormone secretagogue receptor type 1 (Homo sapiens, UniProt Q92847); assay: Agonist activity at human recombinant GHSR1a expressed in HEK293F cells assessed as stimulation of [35S]GTP-gamma-S binding relative to ghrelin; type: functional, cell-based
T1 sequence (Q92847 whole entry): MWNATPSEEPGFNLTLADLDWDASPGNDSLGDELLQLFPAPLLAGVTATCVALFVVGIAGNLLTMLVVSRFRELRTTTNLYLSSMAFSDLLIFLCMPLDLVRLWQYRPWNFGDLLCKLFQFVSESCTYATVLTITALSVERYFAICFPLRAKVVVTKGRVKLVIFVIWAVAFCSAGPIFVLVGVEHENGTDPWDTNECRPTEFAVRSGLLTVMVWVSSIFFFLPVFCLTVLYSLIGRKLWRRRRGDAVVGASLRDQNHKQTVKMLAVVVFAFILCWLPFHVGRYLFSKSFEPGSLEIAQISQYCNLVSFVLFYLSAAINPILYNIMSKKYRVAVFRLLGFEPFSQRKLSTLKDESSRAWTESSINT
Summary of the method: (§2)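 Functional read-out as GTPγS binding to membranes from HEK293F cells overexpressing recombinant GHS-R1a; values are the mean of at least two replicates.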

Brain = assay: Drug level in po dosed DIO C57BL/6 mouse brain after 5 hrs relative to plasma concentration; type: ADME, organism-based
[9] = molecular target: T1, Growth hormone secretagogue receptor type 1; assay: Antagonist activity at human recombinant GHSR1a expressed in HEK293F cells by [35S]GTP-gamma-S binding assay; type: functional, cell-based; summary of the method: as §2
Rattus norvegicus [10] = assay: Decrease in blood glucose level in DIO Wistar rat using at 10 mg/kg after 5 hrs by IPGTT test relative to control; type: functional; set-up: scale not given: the % may be the effect or the level left
[11] = Aqueous solubility at pH 7.2; type: physicochemical
Mus musculus [12] = assay: Decrease in food intake in DIO C57BL/6 mouse at 30 mg/kg, po after 24 hrs relative to control; type: functional, organism-based; set-up: dose 30 mg/kg
[13] = Cmax in Wistar rat plasma at 1 mg/kg, iv; type: ADME, organism-based; set-up: dose 1 mg/kg, route intravenous
[14] = molecular target: 5-hydroxytryptamine receptor 2A (Homo sapiens) (UniProt P28223); assay: Binding affinity to 5HT2a receptor
Chain of 5-hydroxytryptamine receptor 2A (Homo sapiens) (P28223 whole entry): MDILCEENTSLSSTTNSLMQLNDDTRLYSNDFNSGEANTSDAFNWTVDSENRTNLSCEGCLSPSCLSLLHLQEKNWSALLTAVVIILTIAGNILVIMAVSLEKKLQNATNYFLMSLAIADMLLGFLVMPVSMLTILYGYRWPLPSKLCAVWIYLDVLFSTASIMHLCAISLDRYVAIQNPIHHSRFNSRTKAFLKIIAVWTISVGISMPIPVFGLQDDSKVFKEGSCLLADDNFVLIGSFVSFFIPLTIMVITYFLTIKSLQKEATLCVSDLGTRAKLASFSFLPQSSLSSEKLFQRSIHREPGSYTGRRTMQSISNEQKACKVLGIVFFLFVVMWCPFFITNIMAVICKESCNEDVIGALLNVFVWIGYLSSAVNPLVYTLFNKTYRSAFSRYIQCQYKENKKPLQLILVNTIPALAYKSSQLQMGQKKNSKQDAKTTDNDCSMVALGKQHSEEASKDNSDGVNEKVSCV

[15] = molecular target: T2, 5-hydroxytryptamine receptor 2C (Homo sapiens, UniProt P28335); assay: Displacement of […] from 5HT2c receptor
T2 sequence (P28335 whole entry): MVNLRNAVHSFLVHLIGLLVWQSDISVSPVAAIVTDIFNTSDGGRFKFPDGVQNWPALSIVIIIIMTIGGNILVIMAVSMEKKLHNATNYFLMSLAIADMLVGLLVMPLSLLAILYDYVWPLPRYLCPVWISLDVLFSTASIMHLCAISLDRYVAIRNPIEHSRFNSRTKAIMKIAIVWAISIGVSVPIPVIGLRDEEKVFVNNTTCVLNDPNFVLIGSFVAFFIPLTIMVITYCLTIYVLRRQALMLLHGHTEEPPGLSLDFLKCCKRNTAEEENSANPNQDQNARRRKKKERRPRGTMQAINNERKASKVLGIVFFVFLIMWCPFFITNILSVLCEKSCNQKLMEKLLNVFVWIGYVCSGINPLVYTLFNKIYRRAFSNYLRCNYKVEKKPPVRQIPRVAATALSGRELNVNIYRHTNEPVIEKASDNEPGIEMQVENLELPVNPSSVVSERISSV

Ghrelin receptor = Ghrelin receptor (Ovis aries, UniProt Q8MHZ5); assay: Displacement of [125I]ghrelin from ovine recombinant GHSR1a expressed in HEK293F cells after 6 hrs by scintillation proximity assay; type: cell-based
Chain of Ghrelin receptor (Q8MHZ5 whole entry): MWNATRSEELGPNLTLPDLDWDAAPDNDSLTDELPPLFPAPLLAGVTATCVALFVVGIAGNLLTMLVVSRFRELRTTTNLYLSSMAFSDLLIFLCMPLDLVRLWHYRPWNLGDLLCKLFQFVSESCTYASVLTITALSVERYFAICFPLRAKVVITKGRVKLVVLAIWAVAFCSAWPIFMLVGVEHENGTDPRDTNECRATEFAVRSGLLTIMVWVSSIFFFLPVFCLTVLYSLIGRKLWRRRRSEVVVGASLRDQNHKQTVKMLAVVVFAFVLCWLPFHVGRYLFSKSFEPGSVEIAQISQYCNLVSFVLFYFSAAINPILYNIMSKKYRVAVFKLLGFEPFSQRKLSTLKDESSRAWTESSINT

[16] = molecular target: Motilin receptor (Homo sapiens) (UniProt O43193); assay: Binding affinity to motilin receptor
Chain of Motilin receptor (Homo sapiens) (O43193 whole entry): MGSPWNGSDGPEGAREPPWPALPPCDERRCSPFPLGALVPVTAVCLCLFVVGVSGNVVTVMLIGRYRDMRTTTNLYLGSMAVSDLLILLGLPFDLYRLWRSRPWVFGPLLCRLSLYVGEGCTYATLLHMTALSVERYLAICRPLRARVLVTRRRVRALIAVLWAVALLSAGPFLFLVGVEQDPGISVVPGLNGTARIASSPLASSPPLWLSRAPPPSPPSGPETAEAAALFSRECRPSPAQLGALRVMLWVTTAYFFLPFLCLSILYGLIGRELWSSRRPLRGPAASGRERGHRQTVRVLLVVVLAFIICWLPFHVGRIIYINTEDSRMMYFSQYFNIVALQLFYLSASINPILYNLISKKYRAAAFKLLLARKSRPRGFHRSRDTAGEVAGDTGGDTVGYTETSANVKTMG

[17] = AUC in Wistar rat plasma at 3 mg/kg, po; type: ADME, organism-based; set-up: dose 3 mg/kg, route oral; summary of the method: as §1
[18] = molecular target: 5-hydroxytryptamine receptor 2B (Homo sapiens) (UniProt P41595); assay: Binding affinity to 5HT2b receptor
Chain of 5-hydroxytryptamine receptor 2B (Homo sapiens) (P41595 whole entry): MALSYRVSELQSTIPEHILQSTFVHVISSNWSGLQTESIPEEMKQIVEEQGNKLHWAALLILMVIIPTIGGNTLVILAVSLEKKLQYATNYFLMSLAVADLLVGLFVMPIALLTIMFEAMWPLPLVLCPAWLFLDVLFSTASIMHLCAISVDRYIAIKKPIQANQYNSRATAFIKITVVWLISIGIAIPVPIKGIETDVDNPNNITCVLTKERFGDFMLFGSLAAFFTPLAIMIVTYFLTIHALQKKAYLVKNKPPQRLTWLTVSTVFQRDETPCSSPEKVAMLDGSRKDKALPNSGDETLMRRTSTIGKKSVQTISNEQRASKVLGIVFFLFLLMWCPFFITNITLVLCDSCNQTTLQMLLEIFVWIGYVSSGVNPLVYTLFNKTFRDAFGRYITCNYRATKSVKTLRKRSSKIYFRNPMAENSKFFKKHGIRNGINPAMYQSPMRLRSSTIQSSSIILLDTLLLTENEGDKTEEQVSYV

Cytochrome P450 2D6 = Cytochrome P450 2D6 (Homo sapiens, UniProt P10635); assay: Inhibition of CYP2D6; type: ADME
Chain of Cytochrome P450 2D6 (P10635 whole entry): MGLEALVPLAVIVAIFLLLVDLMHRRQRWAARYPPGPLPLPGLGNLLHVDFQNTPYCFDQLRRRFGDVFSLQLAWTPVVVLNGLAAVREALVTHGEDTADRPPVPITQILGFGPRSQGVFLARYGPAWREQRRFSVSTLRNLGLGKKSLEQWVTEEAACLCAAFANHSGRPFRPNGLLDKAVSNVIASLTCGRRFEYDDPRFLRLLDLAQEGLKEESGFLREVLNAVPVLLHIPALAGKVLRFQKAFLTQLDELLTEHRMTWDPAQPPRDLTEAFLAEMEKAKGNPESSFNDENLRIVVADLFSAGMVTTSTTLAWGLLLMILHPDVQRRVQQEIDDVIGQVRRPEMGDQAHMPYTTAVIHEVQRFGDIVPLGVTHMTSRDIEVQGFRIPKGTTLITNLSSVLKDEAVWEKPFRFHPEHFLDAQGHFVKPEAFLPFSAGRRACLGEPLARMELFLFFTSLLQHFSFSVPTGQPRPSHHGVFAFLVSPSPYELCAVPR

Mus musculus [19] = assay: Decrease in body weight in DIO C57BL/6 mouse at 10 mg/kg, po after 9 days; type: functional, organism-based; set-up: dose 10 mg/kg
[20] = Cmax in Wistar rat plasma at 0.7 mg/kg, iv; type: ADME, organism-based; set-up: dose 0.7 mg/kg, route intravenous
[21] = AUC (0-t) in Wistar rat plasma at 0.7 mg/kg, iv; type: ADME, organism-based; set-up: dose 0.7 mg/kg, route intravenous
Rattus norvegicus [22] = assay: Half life in Wistar rat plasma at 0.7 mg/kg, iv; type: ADME, organism-based; set-up: dose 0.7 mg/kg, route intravenous; details: in vivo
Rattus norvegicus [23] = assay: Volume of distribution at steady state in Wistar rat plasma at 0.7 mg/kg, iv; type: ADME, organism-based; set-up: dose 0.7 mg/kg, route intravenous; details: in vivo

SMILES: CCN1CCC[C@@H](Cn2c(-c3ccc(C(F)(F)F)cc3)nc3ccc(-c4ccc(Cl)cc4)cc3c2=O)C1
- Ki (Ghrelin receptor): 240 nM

SMILES: Cc1ccccc1-c1nc2ccc(-c3ccc(Cl)cc3)cc2c(=O)n1CC1CCCN(CC(F)(F)F)C1 (configuration not stated)
- Cmax [7]: 170 nM
- Ki (Ghrelin receptor): 2000 nM

SMILES: CCN1CCCC(CCn2c(-c3ccccc3OC)nc3ccc(-c4ccc(Cl)cc4)cc3c2=O)C1 (configuration not stated)
- Ki (Ghrelin receptor): > 10000 nM

SMILES: CCN1CCC[C@@H](Cn2c(-c3ccccc3C)nc3ccc(OC(F)(F)F)cc3c2=O)C1
- Ki (Ghrelin receptor): 95 nM

SMILES: Cc1ccccc1-c1nc2ccccc2c(=O)n1CC1CCCN(C(C)C)C1 (configuration not stated)
- Ki (Ghrelin receptor): 1200 nM

SMILES: Cc1ccccc1-c1nc2ccc(-c3ccc(Cl)cc3)cc2c(=O)n1CC1CCCN(C(C)C)C1 (configuration not stated)
- Cmax [7]: 150 nM

SMILES: Cc1ccccc1-c1nc2ccc(Oc3ccc(F)cc3)cc2c(=O)n1C[C@H]1CCCN(C(C)C)C1 (stereo in doubt; 36) [listing 1 of 2 here]
- E/Emax [8]: 22%
- Kb [9]: 0.19 nM

SMILES: CC(C)c1nc2ccc(-c3ccccc3Cl)cc2c(=O)n1C[C@@H]1CCCN(C(C)C)C1
- Ki (Ghrelin receptor): 1800 nM

SMILES: CC(C)c1nc2ccc(-c3ccc(Cl)cc3)cc2c(=O)n1C[C@H]1CCCN(C(C)C)C1
- IC50 (Cytochrome P450 2D6): 6300 nM
- Cmax [7]: 290 nM
- E/Emax [8]: 0%
- Kb [9]: 77 nM
- solubility [11]: 60 µM (≈ 26.3 µg/mL)
- Ki [15]: > 1000 nM
- Ki (Ghrelin receptor): 45 nM

SMILES: Cc1ccccc1-c1nc2ccc(-c3ccc(Cl)cc3)cc2c(=O)n1CC1CCCN(CCC(F)(F)F)C1 (configuration not stated)
- Ki (Ghrelin receptor): 250 nM

SMILES: CCN1CCCC(Cn2c(-c3ccccc3OC)nc3ccc(OC)cc3c2=O)C1 (configuration not stated)
- Ki (Ghrelin receptor): 910 nM

SMILES: Cc1ccccc1-c1nc2ccc(-c3ccc(Cl)cc3)cc2c(=O)n1CC1CN(C(C)C)CCO1 (configuration not stated)
- Ki (Ghrelin receptor): 190 nM

SMILES: CCN1CCCC(Cn2c(-c3ccccc3OC)nc3cc(-c4ccc(Cl)cc4)ccc3c2=O)C1 (configuration not stated)
- Ki (Ghrelin receptor): > 10000 nM

SMILES: CCN1CCC[C@@H](Cn2c(C(C)C)nc3ccc(-c4ccc(F)cc4)cc3c2=O)C1
- Ki (Ghrelin receptor): 5700 nM

SMILES: CC(C)N1CCCC(Cn2c(-c3ccc(OCCO)cc3F)nc3ccc(Oc4ccc(F)cc4)cc3c2=O)C1 (racemic)
- Cmax [2]: 5.7 µM
- Activity (Mus musculus [4]): 4%
- Drug uptake (Brain): < 0.001%

Further lines, with some results ahead:

- Vd [1]: 19.2 L/kg
- Cmax [2]: 3.4 µM
- Activity (Homo sapiens): > 1 µM
- Cmax [3]: 80 ng/mL
- bioavailability [6]: 85%
- Cmax [7]: 220 nM
- E/Emax [8]: 11%
- Drug uptake (Brain): 19%
- Kb [9]: 11 nM
- solubility [11]: 500 µM (≈ 205 µg/mL)
- Cmax [13]: 110 ng/mL
- Activity [14]: > 1 µM
- Ki [15]: > 1000 nM
- Ki (Ghrelin receptor): 17 nM
- Activity [16]: > 1 µM
- AUC [17]: 1300 ng·h/mL
- Activity [18]: > 1 µM
SMILES: Cc1nc2ccc(Oc3ccc(F)cc3)cc2c(=O)n1C[C@H]1CCCN(C(C)C)C1
- Activity (Mus musculus [4]): -12%
- Activity (Mus musculus [5]): <=5%
- Activity (Rattus norvegicus [10]): -23%
- Activity (Mus musculus [12]): Active

- Cmax [2]: 0.8 µM
- IC50 (Cytochrome P450 2D6): 150 nM
- Activity (Homo sapiens): > 1 µM
- Cmax [3]: 70 ng/mL
- bioavailability [6]: 69%
- Cmax [7]: 150 nM
- E/Emax [8]: 15%
- Drug uptake (Brain): 76%
- Kb [9]: 14 nM
- Cmax [20]: 100 ng/mL
- solubility [11]: 280 µM (≈ 118 µg/mL)
- AUC(0-t) [21]: 580 ng·h/mL
- t1/2 (Rattus norvegicus [22]): 16 h
- Activity [14]: > 1 µM
- Ki [15]: > 1000 nM
- Ki (Ghrelin receptor): 39 nM
- Activity [16]: > 1 µM
- AUC [17]: 1700 ng·h/mL
- Activity [18]: > 1 µM
- Vdss (Rattus norvegicus [23]): 0.68 L/kg
SMILES: CC(C)c1nc2ccc(-c3ccc(F)cc3)cc2c(=O)n1C[C@H]1CCCN(C(C)C)C1
- Activity (Mus musculus [19]): Active
- Activity (Mus musculus [4]): -17%
- Activity (Mus musculus [5]): Active
- Activity (Rattus norvegicus [10]): -20%
- Activity (Mus musculus [12]): Active

- Cmax [7]: 30 nM
- E/Emax [8]: -18%
- Kb [9]: 36 nM
- Ki (Ghrelin receptor): 26 nM
SMILES: CCN1CCC=C(Cn2c(-c3ccccc3C)nc3ccc(-c4ccc(Cl)cc4)cc3c2=O)C1

- Cmax [7]: 40 nM
- E/Emax [8]: 92%
- EC50 [8]: 6.5 nM
- Ki (Ghrelin receptor): 0.9 nM
SMILES: Cc1ccccc1-c1nc2ccc(Oc3ccc(F)cc3)cc2c(=O)n1CC1CCCNC1 (configuration not stated)

- Cmax [2]: 3.1 µM
- IC50 (Cytochrome P450 2D6): 90 nM
- Cmax [7]: 90 nM
- Drug uptake (Brain): 1%
- solubility [11]: 250 µM (≈ 121 µg/mL)
- Ki [15]: > 1000 nM
- Ki (Ghrelin receptor): 0.86 nM
SMILES: Cc1ccccc1-c1nc2ccc(Oc3ccc(F)cc3)cc2c(=O)n1C[C@H]1CCCN(C(C)C)C1 (stereo in doubt; 36) [listing 2 of 2 here]
- Activity (Mus musculus [4]): -7%
- Activity (Rattus norvegicus [10]): -19%

- Cmax [7]: 240 nM
- E/Emax [8]: 4%
- Kb [9]: 45 nM
- Ki (Ghrelin receptor): 24 nM
SMILES: CCN1CCCC(Cn2c(-c3ccccc3C)nc3ccc(OC(F)(F)F)cc3c2=O)C1 (configuration not stated)

From ChEMBL document CHEMBL1148824, “Quinazolinone derivatives as orally available ghrelin receptor antagonists for the treatment of diabetes and obesity” (J Med Chem, 2007)
